Shown are actives, neighbours in structure and some others; about 27% of the full set was active somewhere.
CYP2C9 inhib – inhibitors of human CYP2C9. P11712. CYP2C9 Supersomes, luciferin-H conversion, luminescence. inhibition, % at 5 µM. 20% of 96,000 active;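 active means blocking of liver enzyme CYP2C9 beyond about 50% at 5 µM, limit read from the data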
Target sequence (P11712 whole entry, looked up): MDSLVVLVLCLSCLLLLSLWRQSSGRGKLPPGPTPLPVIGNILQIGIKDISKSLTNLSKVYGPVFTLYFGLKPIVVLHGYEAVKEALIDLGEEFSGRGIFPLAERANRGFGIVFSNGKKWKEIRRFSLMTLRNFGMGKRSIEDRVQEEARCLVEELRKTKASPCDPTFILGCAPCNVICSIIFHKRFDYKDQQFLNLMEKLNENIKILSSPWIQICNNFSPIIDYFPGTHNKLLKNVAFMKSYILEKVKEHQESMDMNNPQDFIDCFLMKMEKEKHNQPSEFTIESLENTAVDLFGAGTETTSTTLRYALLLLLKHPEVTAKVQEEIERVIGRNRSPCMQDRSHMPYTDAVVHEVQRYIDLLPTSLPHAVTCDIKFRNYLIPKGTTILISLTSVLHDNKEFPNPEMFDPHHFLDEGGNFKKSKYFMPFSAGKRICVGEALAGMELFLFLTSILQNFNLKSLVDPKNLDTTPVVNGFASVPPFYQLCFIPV
CYP2C9 act – activators of human CYP2C9; AID 1024; recombinant CYP2C9, luciferin-H conversion, luminescence; active compounds read high; factor 1 = untreated enzyme, 0 = blocked; activation factor at 5 µM; P11712; 1.4% of 96,000 active;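 active means activation factor of 2 or more for CYP2C9 at a 5 µM dose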;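 further: 0 = sulfaphenazole-blocked wells and 1 = vehicle-only wells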
HIV Rev-RRE inh – HIV Rev-RRE protein-RNA interaction inhibition; AID 704; 0.79% of 97,000 active; inhibition, % at 8 µM; Rev peptide-RRE RNA binding, FRET;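 active means inhibition above the screen-wide mean plus 3 SD, cut at about 35% in these data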;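 further: 0% = median DMSO wells and 100% = median Neomycin B control wells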
Target sequence (P05866 whole entry, looked up): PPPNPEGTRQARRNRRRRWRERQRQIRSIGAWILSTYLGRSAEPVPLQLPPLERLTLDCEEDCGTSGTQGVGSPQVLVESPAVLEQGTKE
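Test system – labelled RRE RNA duplex and labelled Rev peptide · Reagent – labelled Rev peptide · Doses – one concentration, 8 µM nominal · Incubation – 5 + 15 min at 25 °C · Signal – FRET fluorescence readout · Read-out basis – % inhibition of FRET ratio versus controls · Control set – DMSO wells as 0% and neomycin B wells as 100% inhibition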
CYP2C19 inhib – inhibitors of human CYP2C19; inhibition, % at 5 µM; 21% of 96,000 active; P33261; CYP2C19 Supersomes, luciferin-H EGE luminescence, 30 min;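 active means CYP2C19 inhibition above a set limit at 5 µM in the primary screen, cut at about 50% in these data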;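 further: plate controls were negative control wells for no effect and 2.5 mM tranylcypromine positive control for full effect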
Cav32 inh – human Cav3.2 channel inhibition, primary screen | O95180 | Cav3.2-expressing cells, Fluo-4 calcium fluorescence FDSS; active compounds read low | B-score at 10 µM | 4% of 100,000 active | AID 449739;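 active means single-dose well whose peak fluorescence ratio is a statistical outlier from its plate by either plate-standardised score or position-corrected B-score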
CYP2C19 activ – increases human CYP2C19 enzyme activity; recombinant CYP2C19, luciferin-H EGE luminescence; active compounds read high; 0 = fully inhibited enzyme, 1 = untreated enzyme; activation factor at 5 µM; 96,000 tested, under 10 active;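 active means activation factor of at least 2 at 5 µM in the primary screen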;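 further: 0 = wells with 2.5 mM tranylcypromine and 1 = vehicle-only wells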
Starred values were filed as active, the others as inactive; / = no result shown.

SMILES	CYP2C9 inhib	CYP2C9 act	HIV Rev-RRE inh	CYP2C19 inhib	Cav32 inh	CYP2C19 activ
Cc1ccc(-c2nc(C3CCN(S(=O)(=O)c4ccc(C(F)(F)F)cc4)CC3)no2)cc1	43	0.6	/	7	0.0048	0.9
O=C(NC1CCCCC1)c1cccc(S(=O)(=O)N2CCOCC2)c1	-2	1	1	-11	-0.1	1.1
CC1CCN(S(=O)(=O)c2cccc(-c3csc(-c4cccnc4)n3)c2)CC1	79*	0.2	7	85*	0.19	0.1
COC(=O)CSc1nc2c(c(=O)n(C)c(=O)n2C)n1CCCc1ccccc1	85*	0.1	/	67*	-0.37	0.3
O=C(NCc1cccnc1)C(=O)NCC1OCCN1S(=O)(=O)c1ccc(Cl)cc1 (stereo not given)	/	/	/	/	0.37	/
Cc1cc(C)nc(N(C#N)S(=O)(=O)c2ccccc2)n1	38	0.6	5	20	1	0.8
COCc1cc(=O)[nH]c2cc(NC(=O)C3CC3)c(C)cc12	4	1	2	9	0.77	0.9
CC(=O)c1cccc(NC(=O)c2nccnc2C(=O)O)c1	7	0.9	5	-2	-0.59	1
O=C1C(Cl)=C(N2CCOCC2)C(=O)N1c1cccc(Cl)c1	44	0.6	5	85*	0.53	0.1
COc1ccc(-n2c(=O)c3ccccc3n(CC(=O)NC3CCCCC3)c2=O)cc1	13	0.9	0	-4	0.039	1
Clc1ccc(CO/N=C/c2c(-c3ccccc3)nc3n2CCS3)c(Cl)c1	65*	0.4	5	12	-2	0.9
CCOc1ccccc1C(=O)N/N=C/c1cccc2cccnc12	-49	1.5	4	41	-0.58	0.6
Cc1cccc(-n2c(CNC(=O)COc3ccccc3)nnc2SCC(=O)Nc2nccs2)c1	33	0.7	5	6	-1.7	0.9
COc1ccc(C2C=C(c3ccccc3)Nc3nc(CCCO)nn32)cc1 (stereo not given)	67*	0.3	40*	28	-1.1	0.7
O=c1c2ccccc2ncn1C1CCCCC1	-14	1.1	8	-8	0.55	1.1
Cc1c(CN(C)C)c2c(n1C)C(=O)c1ccc(Br)cc1-2	-1	1	-1	0	0.84	1
O=C(c1c(Cl)nc2sccn12)N(C(=O)c1c(Cl)nc2sccn12)c1ccc(Cl)cn1	100*	0	2	100*	-0.58	0
Cc1ccc(CN2C(=O)C(C)(C)Oc3ccc(C(=O)N4CCCCC4)cc32)cc1	57*	0.4	4	30	-5.2*	0.7
C/C(=C\C(=O)c1ccccc1)Nc1ccc(N2CCOCC2)cc1	-28	1.3	-4	-8	0.31	1.1
Nc1nnc(SCc2ccccc2Cl)s1	-7	1.1	9	68*	0.24	0.3
Brc1cc2[nH]cnc2c2ccccc12	-21	1.2	5	50*	2	0.5
CC(C)Oc1cccc(C(=O)Nc2ccc(CN3CCOCC3)cc2)c1	12	0.9	4	14	1.2	0.9
COc1ccnc(Oc2ccccc2)c1C(=O)N/C=N/OCc1ccc(F)cc1Cl	56*	0.4	15	66*	-2.9	0.3
C=CCNC(=O)C1CCN(S(=O)(=O)c2ccc(Br)cc2)CC1	-52	1.5	-2	51*	0.46	0.5
COc1cc(-c2cccs2)cc(=O)c2c(C)oc(C)c12	41	0.6	12	13	-4.1	0.9
SMILES	CYP2C9 inhib	CYP2C9 act	HIV Rev-RRE inh	CYP2C19 inhib	Cav32 inh	CYP2C19 activ
CC/C(=N\NC(=O)c1ccncc1)C12CC3CC(CC(C3)C1)C2	14	0.9	-2	94*	0.12	0.1
CCOCCOCCC(C(=O)OCC)P(=O)(c1ccccc1)c1ccccc1 (stereo not given)	-12	1.1	1	-7	0.17	1.1
Cc1ccc(OCC(=O)Nc2ccc(S(=O)(=O)Nc3onc(C)c3C)cc2)cc1	12	0.9	-2	-2	/	1
CC(C)(C)NC(=O)C1Cc2ccccc2CN1C(=O)Nc1cccc(Cl)c1 (stereo not given)	31	0.7	6	41	-1.3	0.6
Cc1cc(C)c2c(-n3cccc3)c(C(=O)O)sc2n1	/	/	4	/	-0.14	/
Cc1cc(NS(=O)(=O)c2ccc(NC(=O)Nc3ccc4c(c3)OCO4)cc2)no1	/	/	5	/	1	/
Nn1c(SCC(=O)Nc2ccc(S(=O)(=O)N3CCCC3)cc2)nnc1C(F)(F)F	12	0.9	4	-7	-0.19	1.1
O=C(Nc1ccc(N2CCCC2)cc1)c1ccc(Br)o1	10	0.9	-1	61*	-0.066	0.4
CC(C)(C)CC(C)(C)NC(=O)CSCC(=O)Nc1ccc2ccccc2c1	/	/	22	/	-3.1	/
CC1CC(=O)N(CC(=O)NCc2ccc3c(c2)OCO3)c2ccccc2S1 (stereo not given)	42	0.6	3	100*	/	0
Cc1nn(C)c(C)c1S(=O)(=O)NCc1cccs1	-4	1	2	11	0.69	0.9
Cc1ccc(S(=O)(=O)N(CC(=O)N2CCN(c3ccc(F)cc3)CC2)C2CCCCC2)cc1	52*	0.5	0	42	-5.8*	0.6
CCCn1c(C)cc(C(=O)CSc2nnc3n(CCC)c(=O)c4ccccc4n23)c1C	22	0.8	/	24	/	0.8
Cc1ccc(S(=O)(=O)CC(=O)Nc2ccc(S(=O)(=O)Nc3onc(C)c3C)cc2)cc1	67*	0.3	4	-6	0.94	1.1
Cc1cc(=O)[nH]c(SCC(=O)c2c(N)n(C)c(=O)n(C)c2=O)n1	-7	1.1	10	-19	0.32	1.2
C=CCn1c(CNc2ccccc2)nnc1SCC(=O)N/N=C/c1ccccc1O	10	0.9	12	-4	-3.2	1
CC(C)CNS(=O)(=O)c1ccc(CCC(=O)NCc2ccco2)cc1	/	/	7	/	0.61	/
CS(=O)(=O)N(CC(=O)Nc1ccccc1)Cc1ccc(Cl)cc1	89*	0.1	20	96*	-0.4	0
N#Cc1cn(CC(=O)O)c2ccccc12	-4	1	6	-11	/	1.1
COc1ccc(S(=O)(=O)Cc2ccc(C(=O)N3CCCC3)o2)cc1	5	0.9	5	7	0.25	0.9
O=C(NCc1ccc2c(c1)OCO2)Oc1ccccc1	13	0.9	3	74*	-0.03	0.3
CCOc1ccc(C2CC(=O)NC(SC)=C2C#N)cc1 (stereo not given)	56*	0.4	1	36	3.2	0.6

Screens deposited in PubChem BioAssay by several laboratories.
